From ChEMBL document CHEMBL1131291, “Rational design, synthesis, and X-ray structure of selective noncovalent thrombin inhibitors” (J Med Chem, 1998)

Legend:
[1] = molecular target: Prothrombin (Homo sapiens, UniProt P00734); test: In vitro inhibition was measured against Human Thrombin.
[2] = molecular target: T1, Serine protease 1 (Bos taurus, UniProt P00760); test: In vitro inhibition was measured against […] bovine pancreatic trypsin.
T1 sequence (P00760 whole entry): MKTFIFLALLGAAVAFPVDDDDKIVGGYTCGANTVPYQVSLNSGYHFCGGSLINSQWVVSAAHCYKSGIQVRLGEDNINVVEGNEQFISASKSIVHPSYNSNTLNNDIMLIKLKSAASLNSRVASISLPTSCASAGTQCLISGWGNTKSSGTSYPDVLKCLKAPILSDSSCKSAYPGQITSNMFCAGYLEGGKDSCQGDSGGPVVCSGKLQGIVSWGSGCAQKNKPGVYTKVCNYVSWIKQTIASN
Procedure, shortened: (§1)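 Trypsin at 260 pM final was run with Pefachrome TRY substrate in 100 mM sodium phosphate pH 7.4, 100 mM NaCl and 0.1% BSA, at 25 °C. Inhibitor was pre-mixed with substrate and the reaction started with enzyme. Absorbance at 405 nm (p-nitroaniline) was read over 30 min. Ki was fitted to the Dixon equation by weighted linear regression; triplicate, mean ± SD.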

[3] = molecular target: T2, Coagulation factor X (Homo sapiens, UniProt P00742); test: In vitro inhibition was measured against Human Coagulation factor X; […]
Procedure, shortened: (§2)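 Factor Xa was used at 30 pM final, with Pefachrome Xa substrate, in phosphate buffer pH 7.4 with 100 mM NaCl and 0.1% BSA, at 25 °C. The enzyme-initiated reaction was followed as the 405 nm increase for 30 min. Inhibitor was diluted from a cremophor/ethanol solution. Ki came from weighted Dixon-plot regression; triplicate determinations.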

[4] = molecular target: T2, Coagulation factor X; test: In vitro inhibition was measured against Human Coagulation factor X; procedure, shortened: as §2
[5] = molecular target: T1, Serine protease 1; test: In vitro inhibition was measured against Bovine pancreatic trypsin.; procedure, shortened: as §1

T2 sequence (P00742 41-179 limits assumed): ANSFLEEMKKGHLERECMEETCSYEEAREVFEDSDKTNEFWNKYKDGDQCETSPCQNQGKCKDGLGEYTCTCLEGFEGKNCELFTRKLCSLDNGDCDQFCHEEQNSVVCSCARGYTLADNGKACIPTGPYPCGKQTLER
T2 sequence (P00742 235-488 limits assumed): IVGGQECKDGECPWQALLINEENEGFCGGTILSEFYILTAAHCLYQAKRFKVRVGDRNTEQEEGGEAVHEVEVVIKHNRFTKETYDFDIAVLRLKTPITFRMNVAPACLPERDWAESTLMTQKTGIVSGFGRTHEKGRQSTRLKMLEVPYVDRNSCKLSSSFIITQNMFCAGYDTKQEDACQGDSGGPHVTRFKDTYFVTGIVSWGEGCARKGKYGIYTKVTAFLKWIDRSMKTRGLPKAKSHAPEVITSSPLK

Row | Structure (SMILES) | Ki [1] [µM] | Ki [2] [µM] | Ki [3] | Ki [4] [µM] | Ki [5] [µM]
1 | N=C(N)NCCCNC(=O)[C@@H]1CS[C@H]2CC[C@@H](NS(=O)(=O)Cc3ccccc3)C(=O)N21 | – | 5.1 | – | 26 | –
2 | NC(N)=NCCCNC(=O)[C@@H]1CS[C@H]2CC[C@H](N)C(=O)N21 | 5.1 | 13.3 | – | > 33.7 | –
3 | NC(N)=NCCCNC(=O)[C@@H]1CS[C@H]2CC[C@@H](N)C(=O)N21.O=C(O)C(F)(F)F | 10.3 | 25.1 | Not Active | – | –
4 | N=C(N)NCCCNC(=O)[C@@H]1CS[C@H]2CC[C@H](NS(=O)(=O)Cc3ccccc3)C(=O)N21 | 0.111 | 7.9 | – | > 33.7 | –

Other lines, results leading:

Row | Ki [1] [µM] | Ki [2] [µM] | Ki [3] | Ki [4] [µM] | Ki [5] [µM] | Structure (SMILES)
5 | 19.5 | 3.58 | Not Active | – | – | NC(N)=NCCCCNC(=O)[C@@H]1CS[C@H]2CC[C@H](N)C(=O)N21.O=C(O)C(F)(F)F
6 | – | – | – | 17.8 | 19.6 | N=C(N)NCCCNC(=O)[C@@H]1CS[C@H]2CC[C@H](NS(=O)(=O)c3cccc4ccccc34)C(=O)N21
7 | 0.751 | 3.4 | – | 6.78 | – | N=C(N)NCCCNC(=O)[C@@H]1CS[C@H]2CC[C@@H](NS(=O)(=O)c3cccc4ccccc34)C(=O)N21
8 | 62.4 | 5.36 | Not Active | – | – | NC(N)=NCCCCNC(=O)[C@@H]1CS[C@H]2CC[C@@H](N)C(=O)N21.O=C(O)C(F)(F)F
